In general, Cmax refers to the highest concentration seen after dosing. A word on the AUC: it is concentration integrated over time. A low value points to less exposure. As a reminder, the logD is the decadic logarithm of the distribution of all forms, ionised or not, between an organic phase and buffer at a given pH. Low values mean a more hydrophilic compound, high ones a more lipophilic compound. What is called pKa is the pH at which an ionisable group is half protonated.

From ChEMBL document CHEMBL3627702, “Navigating CYP1A Induction and Arylhydrocarbon Receptor Agonism in Drug Discovery. A Case History with S1P1 Agonists” (J Med Chem, 2015) come the findings set out here.

The subject of data set [1] is Rattus norvegicus. Description: Dose normalized AUC in Sprague-Dawley rat at 22 mg/kg, po QD measured on day 4. The following applies: in vivo. Type of data set: ADME, organism-based. In a few lines: (§1)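 Male CD rats (226−325 g), n = 3, given the compound once daily by oral gavage for 4 days. Vehicle was 1% (w/v) methylcellulose aq suspension at 3−6 mg/mL, dosed at 5 mL/kg (target 15−30 mg/kg). Tail vein blood was taken on days 1 and 4 up to 24 h postdose. Blood was diluted 1:1 with water, extracted by acetonitrile protein precipitation and analysed by LC−MS/MS against calibration standards in diluted blood.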

Data set [2] in a line: Cmax in Sprague-Dawley rat at 22 mg/kg, po QD measured on day 1. Type of data set: ADME, organism-based. The arrangement: dose 22 mg/kg, route oral. The following applies: in vivo. In a few lines:
as §1

Data set [3] is described as follows: Cmax in Sprague-Dawley rat at 22 mg/kg, po QD measured on day 4. Type of data set: ADME, organism-based. Also noted: dose 22 mg/kg, route oral. The following applies: in vivo. The gist of the method: as §1
The nature of data set [4]: AUC in Sprague-Dawley rat at 22 mg/kg, po QD measured on day 4. In kind it is ADME, organism-based. The following applies: in vivo. In a few lines: as §1
Data set [5] relates to CYP1A2. Kind of data set: Induction of CYP1A2 mRNA expression in Sprague-Dawley rat hepatic microsomes at 22 mg/kg, po QD for 4 days relative to control. Type of data set: ADME, organism-based, Liver. The conditions noted are these: read-out: FC.
The subject of data set [6] is Rattus norvegicus. Kind of data set: Dose normalized AUC in Sprague-Dawley rat at 22 mg/kg, po QD measured on day 1. Type of data set: ADME, organism-based. The conditions noted are these: in vivo. The gist of the method:
as §1

A short description of data set [7]: AUC in Sprague-Dawley rat at 22 mg/kg, po QD measured on day 1. Type of data set: ADME, organism-based. The following applies: in vivo. In a few lines: as §1
The nature of data set [8]: Lipophilicity, log D of the compound at pH 7.4. Type of data set: physicochemical. The conditions noted are these: buffer.
A short description of data set [9]: Dissociation constant, pKa of the compound. Type of data set: physicochemical.
In data set [10] the test system is CYP1A1. Kind of data set: Induction of CYP1A1 mRNA expression in Sprague-Dawley rat hepatic microsomes at 22 mg/kg, po QD for 4 days relative to control. In kind it is ADME, organism-based, Liver. The following applies: read-out: FC. In a few lines: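 Male CD rats (226–325 g, n = 3) were dosed by oral gavage once daily for 4 days as a 1% w/v aqueous methylcellulose suspension (3–6 mg/mL, 5 mL/kg). At the end of the study, a left lateral liver lobe section was placed in RNALater and homogenised in TRIzol. RNA was purified, DNase-treated and converted to cDNA, and Cyp1a1 was read on low-density TaqMan arrays.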

For data set [11], the system named is Hepatocyte. Kind of data set: Induction of CYP1A2 mRNA expression in rat hepatocytes at 10 uM by Taqman analysis relative to control. In kind it is ADME, cell-based. The conditions noted are these: 10 µM. (In general: Real-time PCR tracks product formation cycle by cycle.)
In data set [12] the test system is CYP1A1. Description: (§2) Induction of CYP1A1 mRNA expression in rat hepatic microsomes at 20 mg/kg, po QD for 4 days relative to control. In kind it is ADME, organism-based, Liver. The conditions noted are these: hepatic microsomes, read-out: FC. The gist of the method:
(§3)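 Male CD rats, n = 3, received the compound once daily by oral gavage for 4 days in 1% methylcellulose suspension at 5 mL/kg. At necropsy a left lateral liver lobe section was stored in RNALater on ice. Tissue was TRIzol-homogenized, RNA purified, DNased and converted to cDNA. Cyp1a1 was read on low density arrays and expressed relative to control.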

The test system of data set [13] is CYP1A2. Description: (§4) Induction of CYP1A2 mRNA expression in rat hepatic microsomes at 20 mg/kg, po QD for 4 days relative to control. Type of data set: ADME, organism-based, Liver. The conditions noted are these: hepatic microsomes, read-out: FC. The gist of the method:
(§5)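 Male CD rats (226–325 g), n = 3, given test compound by oral gavage once daily for 4 days. Vehicle was 1% w/v methylcellulose aqueous suspension (3–6 mg/mL, 5 mL/kg); target dose 15–30 mg/kg. Liver from the left lateral lobe was put in RNALater, then TRIzol extraction and cDNA conversion; Cyp1a analysed on low-density arrays.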

Data set [14] deals with CYP1A1. Kind of data set: (§6) Induction of CYP1A1 mRNA expression in rat hepatocytes at 10 uM by Taqman analysis relative to control. Type of data set: ADME, cell-based, Hepatocyte. The following applies: read-out: FC.
Data set [15] deals with Rattus norvegicus. The description is as §2. In kind it is ADME, organism-based, Liver. The conditions noted are these: microsomes, 96 h. The gist of the method:
as §3

Data set [16] concerns Rattus norvegicus. The description is as §4. In kind it is ADME, organism-based, Liver. The following applies: microsomes, 96 h. In a few lines:
as §5

The subject of data set [17] is Hepatocyte. The data set is described as §6. Type of data set: ADME, cell-based. The conditions noted are these: 10 µM.

As for `Cc1c(-c2noc(-c3cnc(OC(C)C)c(C#N)c3)n2)ccc2c1CCN(C(CO)CO)C2`, the AUC/dose with Rattus norvegicus [1] was 79 kg·min/L; with Rattus norvegicus [6], 66 kg·min/L. The Cmax in data set [2] came to 2100 ng/mL; in data set [3] it was 2730 ng/mL. The results for the AUC in data set [4] and in data set [7] were 28800 ng·h/mL and 24300 ng·h/mL, respectively. For the same compound, the values for the fold induction at 96 h in the data set with CYP1A2 [5] and with CYP1A1 [10] were 3 and 7, respectively. Moreover, the logD in [8] worked out at 2.84. Also, the pKa in data set [9] was found to be 7.3.
For the compound `CC(C)Oc1ncc(-c2nc(-c3cccc4c3OCCNC4CCCC(=O)O)no2)cc1Cl` (stereo in doubt; 6), the “fold change (FC)” value in the data set on Hepatocyte [11] is 19. For the same compound, the fold induction at 96 h in the data set on CYP1A1 [12] and in the data set on CYP1A2 [13] was 2 throughout. Besides, the fold induction at 10 µM in the data set on CYP1A1 [14] stood at 43.
In the case of `CC(C)Oc1ncc(-c2nc(-c3cccc4c3OCCNC4CCCC(=O)O)no2)cc1Cl` (stereo in doubt; 7), the “fold change (FC)” value with Hepatocyte [11] is on record as 8; with Rattus norvegicus [15], 1; in the data set on Rattus norvegicus [16] it was 1; in the data set on Hepatocyte [17], 32.
